From paper PMC7658932 (ACS Omega, 2020)

How the values were obtained:
[1] = Radiolabeling efficiency/kinetics of chelators with ^90Y; assay type: physicochemical; settings: pH 5.5, RT, TLC, triplicate
Procedure, shortened: (§1)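 Test compound (20 μg) in Chelex-treated 0.25 M NH4OAc (pH 5.5) was mixed with 90YCl3 or 177LuCl3 (2.22 MBq, 60 μCi, in 0.05 M HCl) using acid-washed, metal-free plasticware. The mixture was shaken at 1000 rpm at RT for 1 h. Aliquots taken at set times were run on silica gel ITLC in acetonitrile/water 3:2 and scanned by radio-TLC. Complex ran at ~50 mm, free radionuclide at ~30 mm.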

[2] = Radiolabeling efficiency/kinetics of chelators with ^177Lu; assay type: physicochemical; settings: 1 min, pH 5.5, RT, TLC, triplicate
Procedure, shortened: as §1

## O=C(O)CN1CCN(CCN(CC(=O)O)CC(=O)O)CCN(CC(CCCc2ccc([N+](=O)[O-])cc2)N(CC(=O)O)CC(=O)O)CC1 (stereo not drawn) [3p-C-NEPA, 2-{[2-(4-{2-[Bis(carboxymethyl)amino]-5-(4-nitrophenyl)pentyl}-7-(carboxymethyl)-1,4,7-triazonan-1-yl)ethyl](carboxymethyl)amino}acetic acid]
[1]; 1 min
  radiolabeling efficiency (%): > 97%
[1]; 10 min
  radiolabeling efficiency (%): > 99%
[2]
  radiolabeling efficiency (%): > 97%
